Assay results collected from several papers.
Each line is one published result; the experiments were not run side by side.
Target: Serine/threonine-protein kinase PLK4 (PLK4, Homo sapiens, UniProt O00444)
Sequence (O00444 1-970, as in one of the studies): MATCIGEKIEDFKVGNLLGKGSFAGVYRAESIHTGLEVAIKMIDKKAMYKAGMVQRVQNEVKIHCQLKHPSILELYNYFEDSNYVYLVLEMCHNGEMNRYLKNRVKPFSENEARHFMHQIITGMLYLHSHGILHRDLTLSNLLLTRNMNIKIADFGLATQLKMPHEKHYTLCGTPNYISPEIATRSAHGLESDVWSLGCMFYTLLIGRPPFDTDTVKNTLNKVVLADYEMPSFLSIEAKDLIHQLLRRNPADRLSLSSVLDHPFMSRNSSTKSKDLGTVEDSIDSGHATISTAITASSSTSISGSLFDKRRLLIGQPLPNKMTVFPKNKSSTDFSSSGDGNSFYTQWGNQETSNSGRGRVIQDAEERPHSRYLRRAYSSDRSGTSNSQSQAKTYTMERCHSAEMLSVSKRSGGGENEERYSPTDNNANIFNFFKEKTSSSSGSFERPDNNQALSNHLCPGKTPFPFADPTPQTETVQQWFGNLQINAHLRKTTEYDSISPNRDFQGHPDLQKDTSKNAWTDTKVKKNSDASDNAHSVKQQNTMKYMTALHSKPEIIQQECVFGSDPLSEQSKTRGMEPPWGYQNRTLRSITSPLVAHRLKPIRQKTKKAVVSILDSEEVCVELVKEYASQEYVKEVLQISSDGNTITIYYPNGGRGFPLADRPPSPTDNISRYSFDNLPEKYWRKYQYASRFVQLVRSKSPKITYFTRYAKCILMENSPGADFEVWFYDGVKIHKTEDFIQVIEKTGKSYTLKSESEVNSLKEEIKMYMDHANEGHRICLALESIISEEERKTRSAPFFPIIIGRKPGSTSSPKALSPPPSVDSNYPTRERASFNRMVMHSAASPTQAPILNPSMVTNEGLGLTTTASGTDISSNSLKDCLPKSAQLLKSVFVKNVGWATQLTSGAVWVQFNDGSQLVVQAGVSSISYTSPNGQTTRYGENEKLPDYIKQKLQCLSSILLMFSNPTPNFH

Cc1ccc(C(=O)Nc2ccc(CN3CCN(C)CC3)c(C(F)(F)F)c2)cc1C#Cc1cnc2cccnn12
remaining activity (enzyme activity, inhibitor; 23.5 nM): 84%

CC(C)(C)c1nc2c(s1)c1nc(N)ncc1c1ccc(NS(=O)(=O)c3c(F)cccc3F)c(F)c12
remaining activity (enzyme activity, inhibitor, radiometric; 1 µM): 44%

CN(C)c1ncnc(-c2ccc3nc(Nc4cc(CN5CCN(C(=O)CC(F)(F)F)CC5)ccn4)[nH]c3c2)c1Cl
remaining binding (cell-free assay, competition with immobilised ligand; 1 µM): 76%

COc1cc(Cl)c(C(=O)N[C@@H](CN[C@H]2CC[C@@H](N)CC2)Cc2ccc(C#N)cc2)cc1-c1ccc(CN[C@H](C)c2ccc(C)cc2)o1
remaining activity (enzyme activity, inhibitor; 1 µM): 83%

O=C(Nc1cccnn1)N1CC(C/C=C/c2cncc(Oc3ccc(C(F)(F)F)cn3)n2)C1
remaining binding (cell-free assay, competition with immobilised ligand; 1 µM): 98%

O=C(Nc1cnn(-c2csc(C(=O)NC3COC3)c2)c1)Nc1ccccc1Cl
remaining activity (enzyme activity, inhibitor; 5 µM): 88.2%

CC(C)(O)[C@H]1CC[C@H](Nc2ccc3ncc(-c4cccc(C(F)(F)F)c4)n3n2)CC1
remaining activity (enzyme activity, inhibitor; 1 µM): 101%

COc1cc2nccc(Oc3ccc(NC(=O)Nc4ccc(F)cc4F)c(F)c3)c2cc1OC
ΔTm (thermal stability, DSF; 10 µM): 5 to 10 °C

Cc1ccc(C(=O)NCc2ccsc2)cc1C#Cc1cn(C(C)C)c2ncnc(N)c12
activity vs control (enzyme activity, inhibitor; 1 µM): 75%

Cc1sc(C(=O)NC2COC2)cc1-n1cc(NC(=O)Nc2c(F)cccc2Cl)cn1
remaining activity (enzyme activity, inhibitor; 10 µM): 100%

Nc1ncnc2occ(-c3ccc(NC(=O)Nc4cc(C(F)(F)F)ccc4F)cc3)c12
remaining signal (cell-free assay, inhibitor; 20 µM): 0.55%

CC(C)(C)c1nc(-c2cccc(NS(=O)(=O)c3c(F)cccc3F)c2F)c(-c2ccnc(N)n2)s1
remaining activity (enzyme activity, inhibitor, radiometric; 1 µM): 6%

CN1CC(Oc2cnc(C#N)cc2-c2ccn3nc(NC(=O)C4CC4)cc3c2)C1
inhibition (enzyme activity, inhibitor; 1 µM): -5%
